Calls of active or inactive are those of the source. The rule behind the calls is not given here.
Key:
[1] = target: T1, Kinesin-like protein KIF20A (Homo sapiens, UniProt O95235); assay: Inhibition of N-terminal MKLP2 (56 to 505 residues) ATPase basal activity isolated from human hepatocellular carcinoma cells by pyruvate kinase/lactate dehydrogenase enzyme linked assay
T1 sequence (O95235 whole entry): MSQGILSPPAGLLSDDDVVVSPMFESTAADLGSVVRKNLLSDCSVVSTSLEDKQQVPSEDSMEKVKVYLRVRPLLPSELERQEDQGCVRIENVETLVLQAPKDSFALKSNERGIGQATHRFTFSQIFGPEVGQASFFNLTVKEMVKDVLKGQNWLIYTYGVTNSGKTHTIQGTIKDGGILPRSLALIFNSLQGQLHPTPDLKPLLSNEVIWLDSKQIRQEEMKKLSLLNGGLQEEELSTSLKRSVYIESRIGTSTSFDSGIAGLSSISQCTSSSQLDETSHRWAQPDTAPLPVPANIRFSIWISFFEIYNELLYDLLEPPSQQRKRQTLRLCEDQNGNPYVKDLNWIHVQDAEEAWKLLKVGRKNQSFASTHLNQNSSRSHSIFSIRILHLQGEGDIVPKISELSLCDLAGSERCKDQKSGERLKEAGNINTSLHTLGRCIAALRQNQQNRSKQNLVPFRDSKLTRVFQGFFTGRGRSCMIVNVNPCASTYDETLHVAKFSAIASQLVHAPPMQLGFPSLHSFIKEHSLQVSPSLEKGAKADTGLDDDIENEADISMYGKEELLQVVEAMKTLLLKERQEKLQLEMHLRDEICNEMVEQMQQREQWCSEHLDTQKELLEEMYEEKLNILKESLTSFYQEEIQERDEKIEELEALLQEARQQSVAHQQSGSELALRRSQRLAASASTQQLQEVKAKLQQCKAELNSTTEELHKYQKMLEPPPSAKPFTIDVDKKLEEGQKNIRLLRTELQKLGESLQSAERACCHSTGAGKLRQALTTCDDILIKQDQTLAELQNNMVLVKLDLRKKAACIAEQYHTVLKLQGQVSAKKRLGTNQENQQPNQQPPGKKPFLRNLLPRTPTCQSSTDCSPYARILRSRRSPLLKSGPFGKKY

[2] = target: T1, Kinesin-like protein KIF20A; assay: Inhibition of microtubule-stimulated N-terminal MKLP-2 (56 to 505 residues) ATPase activity isolated from human hepatocellular carcinoma cells by pyruvate kinase/lactate dehydrogenase enzyme linked assay
[3] = (§1) Inhibition of sheep brain tubulin polymerization by UV spectrophotometric analysis; set-up: species or system Ovis aries
Procedure, shortened: (§2)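 Tubulin purified from sheep brain by two assembly/disassembly cycles, about 2–3 mg/mL in 0.1 M MES, 0.5 mM MgCl2, 1 mM EGTA, 1 mM GTP, pH 6.6. Compound in DMSO added at 0 °C, then moved to a 37 °C thermostated cell. Assembly followed by turbidity at 350 nm for a few min.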

[4] = organism: Ovis aries; assay: as §1; set-up: concentration or dose not given beside the values; procedure, shortened: as §2
[5] = organism: Ovis aries; assay: Induction of sheep brain microtubule disassembly by UV spectrophotometric analysis
Procedure, shortened: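 Sheep brain tubulin, purified by two assembly/disassembly cycles and held in MES buffer with GTP at pH 6.6, was polymerized at 37 °C for 10 min. Compound was then added to the MTs at 0 °C and depolymerization was followed over the next few minutes by turbidity at 350 nm.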

[6] = system: KB; assay: Growth inhibition of human KB cells at 10 uM after 72 hrs by MTS assay; format: functional; conditions: for inhibition of growth at 10 µM: read-out: GI
Procedure, shortened: (§3)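 KB cells were grown in DMEM with 25 mM glucose and 10% FCS at 37 °C, 5% CO2, and seeded at 500 cells/well. 24 h later, compound in DMSO (1% final) was added at 10 µM or 1 µM for 72 h; controls received DMSO alone. Runs were in duplicate. Viable cells were read with MTS at 490 nm.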

[7] = system: KB; assay: Growth inhibition of human KB cells at 1 uM after 72 hrs by MTS assay; format: functional; conditions: for inhibition of growth at 1 µM: read-out: GI; procedure, shortened: as §3
[8] = organism: Ovis aries; assay: Inhibition of sheep brain microtubule disassembly by UV spectrophotometric analysis; set-up: concentration or dose not given beside the values
[9] = system: KB; assay: Growth inhibition of human KB cells after 72 hrs by MTS assay; format: functional

COc1ccc(/C=C(\C#N)c2c[nH]c3ccccc23)c(OC)c1
IC50 [1]: Not Active | IC50 [2]: Not Active | IC50 [3]: 12 µM | inhibition ([4]; concentration not given here): 76% | Activity [5]: inactive | inhibition of growth at 10 µM [6]: 99% | inhibition of growth at 1 µM [7]: 35%

N#C/C(=C\c1ccc(Cl)cc1)c1c[nH]c2ccccc12
inhibition ([4]; concentration not given here): 13% | Activity [5]: inactive | inhibition of growth at 10 µM [6]: 78%

COc1cc(/C=C(\C#N)c2c[nH]c3ccccc23)cc(OC)c1OC
IC50 [1]: Not Active | IC50 [2]: Not Active | inhibition [4]: inactive | Activity [5]: inactive | inhibition of growth at 10 µM [6]: 81% | inhibition of growth at 1 µM [7]: 6%

COc1cccc(/C=C(\C#N)c2c[nH]c3ccccc23)c1OC
IC50 [1]: Not Active | IC50 [2]: Not Active | inhibition [4]: inactive | Activity [5]: inactive | inhibition of growth at 10 µM [6]: 100% | inhibition of growth at 1 µM [7]: 2%

COc1ccc2c(c1)c(/C(C#N)=C/c1cccnc1)cn2C
IC50 [1]: Not Active | IC50 [2]: Not Active | IC50 [3]: 115 µM | inhibition ([4]; concentration not given here): 53% | inhibition of growth at 10 µM [6]: 33% | Activity [8]: 15%

COc1cc(/C=C(\C#N)c2c[nH]c3ccccc23)cc(OC)c1O
IC50 [1]: Not Active | IC50 [2]: Not Active | inhibition ([4]; concentration not given here): 22% | inhibition of growth at 10 µM [6]: 95% | inhibition of growth at 1 µM [7]: 59% | Activity [8]: 47%

COc1ccc(/C=C(\C#N)c2c[nH]c3ccccc23)cc1OC
IC50 [1]: Not Active | IC50 [2]: Not Active | IC50 [3]: 20 µM | inhibition ([4]; concentration not given here): 62% | Activity [5]: inactive | inhibition of growth at 10 µM [6]: 99% | inhibition of growth at 1 µM [7]: 25%

N#C/C(=C\c1cccnc1)c1c[nH]c2ncccc12
inhibition ([4]; concentration not given here): 19% | Activity [5]: inactive | inhibition of growth at 10 µM [6]: 100% | inhibition of growth at 1 µM [7]: 29%

COc1cc(/C=C(\C#N)c2c[nH]c3ccccc23)cc(OC)c1
inhibition ([4]; concentration not given here): 31% | inhibition of growth at 10 µM [6]: 96% | inhibition of growth at 1 µM [7]: 31% | Activity [8]: 11%

COc1ccc2[nH]c(C)c(/C(C#N)=C/c3cccnc3)c2c1
inhibition [4]: inactive | Activity [5]: inactive | inhibition of growth at 10 µM [6]: 69%

COc1ccc2[nH]cc(/C(=C/C#N)Cc3cccnc3)c2c1
IC50 [1]: Not Active | IC50 [2]: Not Active | inhibition ([4]; concentration not given here): 33% | Activity [5]: inactive | growth inhibition (GI) [6]: inactive

CC(=O)O[C@H]1C(=O)[C@@]2(C)[C@H]([C@H](OC(=O)c3ccccc3)[C@]3(O)C[C@H](OC(=O)[C@H](O)[C@@H](NC(=O)c4ccccc4)c4ccccc4)C(C)=C1C3(C)C)[C@]1(OC(C)=O)CO[C@@H]1C[C@@H]2O [PACLITAXEL]
IC50 [1]: Not Active | IC50 [2]: Not Active | IC50 [3]: 1 µM | GI50 [9]: 0.001 µM

COc1ccc2[nH]cc(C(=O)/C(C#N)=C/c3cccnc3)c2c1
IC50 [1]: Not Active | IC50 [2]: Not Active | inhibition [4]: inactive | inhibition of growth at 10 µM [6]: 27% | Activity [8]: 14%

CC(=O)O[C@@]12CO[C@@H]1C[C@H](O)[C@@]1(C)C(=O)[C@H](O)C3=C(C)[C@@H](OC(=O)[C@H](O)[C@@H](NC(=O)OC(C)(C)C)c4ccccc4)C[C@@](O)([C@@H](OC(=O)c4ccccc4)[C@H]21)C3(C)C [DOCETAXEL ANHYDROUS]
IC50 [1]: Not Active | IC50 [2]: Not Active | GI50 [9]: 0.00013 µM

N#C/C(=C\c1ccc(C(F)(F)F)cc1)c1c[nH]c2ccccc12
IC50 [1]: Not Active | IC50 [2]: Not Active | inhibition ([4]; concentration not given here): 57% | Activity [5]: inactive | inhibition of growth at 10 µM [6]: 87% | growth inhibition (GI) [7]: inactive

CSc1ccc(/C=C(\C#N)c2c[nH]c3ccccc23)cc1
IC50 [1]: Not Active | IC50 [2]: Not Active | inhibition [4]: inactive | Activity [5]: inactive | inhibition of growth at 10 µM [6]: 98% | growth inhibition (GI) [7]: inactive

COc1cc(OC)c(OC)cc1/C=C(\C#N)c1c[nH]c2ccccc12
IC50 [1]: Not Active | IC50 [2]: Not Active | inhibition ([4]; concentration not given here): 32% | Activity [5]: inactive | inhibition of growth at 10 µM [6]: 100% | inhibition of growth at 1 µM [7]: 40%

COc1ccc2[nH]cc(C(C#N)c3cccnc3)c2c1 (stereo not given)
IC50 [1]: Not Active | IC50 [2]: Not Active | inhibition [4]: inactive | Activity [5]: inactive | inhibition of growth at 10 µM [6]: 45%

N#C/C(=C\c1ccc(F)cc1)c1c[nH]c2ccccc12
inhibition ([4]; concentration not given here): 22% | Activity [5]: inactive | inhibition of growth at 10 µM [6]: 84% | growth inhibition (GI) [7]: inactive

COc1ccc2[nH]cc(/C(C#N)=C/C=C/c3cccnc3)c2c1
IC50 [1]: Not Active | IC50 [2]: Not Active | inhibition ([4]; concentration not given here): 11% | Activity [5]: inactive | inhibition of growth at 10 µM [6]: 10%

N#C/C(=C\c1cccnc1)c1c(-c2ccsc2)[nH]c2ccccc12
IC50 [1]: Not Active | IC50 [2]: Not Active | IC50 [3]: 9.2 µM | inhibition ([4]; concentration not given here): 70% | Activity [5]: inactive | inhibition of growth at 10 µM [6]: 99% | inhibition of growth at 1 µM [7]: 12%

N#C/C(=C\c1cccnc1)c1c(-c2ccccc2)[nH]c2ccccc12
IC50 [1]: Not Active | IC50 [2]: Not Active | inhibition ([4]; concentration not given here): 33% | inhibition of growth at 10 µM [6]: 93% | growth inhibition (GI) [7]: inactive | Activity [8]: 13%

N#CC(Cc1cccnc1)c1c[nH]c2ccccc12 (stereo not given)
inhibition ([4]; concentration not given here): 16% | inhibition of growth at 10 µM [6]: 5% | Activity [8]: 21%

COc1cc(OC)c(/C=C(\C#N)c2c[nH]c3ccccc23)c(OC)c1
IC50 [1]: Not Active | IC50 [2]: Not Active | inhibition [4]: inactive | inhibition of growth at 10 µM [6]: 83% | growth inhibition (GI) [7]: inactive | Activity [8]: 13%

COc1cccc(/C=C(\C#N)c2c[nH]c3ccccc23)c1
IC50 [1]: Not Active | IC50 [2]: Not Active | inhibition ([4]; concentration not given here): 37% | inhibition of growth at 10 µM [6]: 89% | growth inhibition (GI) [7]: inactive | Activity [8]: 38%

COc1cc2c(c(OC)c1OC)-c1ccc(OC)c(=O)cc1[C@@H](NC(C)=O)CC2 [COLCHICINE]
IC50 [1]: Not Active | IC50 [2]: Not Active | GI50 [9]: 0.0042 µM

N#C/C(=C\c1cccc(Cl)c1)c1c[nH]c2ccccc12
inhibition [4]: inactive | Activity [5]: inactive | inhibition of growth at 10 µM [6]: 94% | inhibition of growth at 1 µM [7]: 19%

N#C/C(=C\c1c[nH]c2ccccc12)c1cccnc1
inhibition ([4]; concentration not given here): 45% | Activity [5]: inactive | inhibition of growth at 10 µM [6]: 23%

COc1cccc2c(/C(C#N)=C/c3cccnc3)c[nH]c12
IC50 [1]: Not Active | IC50 [2]: Not Active | inhibition [4]: inactive | Activity [5]: inactive | inhibition of growth at 10 µM [6]: 85% | growth inhibition (GI) [7]: inactive

COc1ccc2c(c1)c(/C(C#N)=C/c1cccnc1)cn2C(C)=O
IC50 [1]: Not Active | IC50 [2]: Not Active | inhibition [4]: inactive | Activity [5]: inactive | inhibition of growth at 10 µM [6]: 74%
